From ChEMBL document CHEMBL4373681, “Aurantiamide-related dipeptide derivatives are formyl peptide receptor 1 antagonists” (Medchemcomm, 2019)
Non-standard residues stand in square brackets, D forms with d. Residues, ends and D or L forms follow the SMILES beside them. *: point of attachment. dCha = N[C@H](CC1CCCCC1)C(=O)O; Bz = O=C(c1ccccc1)*

Assays:
[1] = molecular target: T1, fMet-Leu-Phe receptor (Homo sapiens, UniProt P21462); test: Agonist activity at FPR1 in human neutrophils assessed as calcium mobilization incubated for 30 mins and measured for 5 sec for 240 sec by fluorometry; type: functional
T1 sequence (P21462 whole entry): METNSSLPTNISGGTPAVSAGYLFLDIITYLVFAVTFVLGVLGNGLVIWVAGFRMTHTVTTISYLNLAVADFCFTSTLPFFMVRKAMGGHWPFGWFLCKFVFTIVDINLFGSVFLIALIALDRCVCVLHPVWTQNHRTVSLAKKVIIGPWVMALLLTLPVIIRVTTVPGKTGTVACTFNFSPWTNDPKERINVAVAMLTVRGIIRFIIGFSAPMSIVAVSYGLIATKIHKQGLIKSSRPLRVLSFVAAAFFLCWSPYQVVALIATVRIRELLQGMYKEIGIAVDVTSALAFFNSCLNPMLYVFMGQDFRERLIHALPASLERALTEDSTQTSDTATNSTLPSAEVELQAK
How it was run: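 Neutrophils from healthy donor blood were isolated by dextran sedimentation, Histopaque 1077 gradient and hypotonic RBC lysis. They were loaded with Fluo-4 AM (1.25 µg/mL final) for 30 min at 37 °C, then resuspended in HBSS+ with 10 mM HEPES, 2×10^5 cells/well. Compound injected; fluorescence (485/538 nm) read every 5 s for 240 s at room temperature. Peak rise over baseline in the first 3 min; EC50 by nonlinear regression.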

[2] = molecular target: T2, N-formyl peptide receptor 2 (Homo sapiens, UniProt P25090); test: Agonist activity at FRP2 (unknown origin) transfected in human HL60 cells assessed as calcium mobilization incubated for 30 mins and measured for 5 sec for 240 sec by fluorometry; type: functional, cell-based
T2 sequence (P25090 whole entry): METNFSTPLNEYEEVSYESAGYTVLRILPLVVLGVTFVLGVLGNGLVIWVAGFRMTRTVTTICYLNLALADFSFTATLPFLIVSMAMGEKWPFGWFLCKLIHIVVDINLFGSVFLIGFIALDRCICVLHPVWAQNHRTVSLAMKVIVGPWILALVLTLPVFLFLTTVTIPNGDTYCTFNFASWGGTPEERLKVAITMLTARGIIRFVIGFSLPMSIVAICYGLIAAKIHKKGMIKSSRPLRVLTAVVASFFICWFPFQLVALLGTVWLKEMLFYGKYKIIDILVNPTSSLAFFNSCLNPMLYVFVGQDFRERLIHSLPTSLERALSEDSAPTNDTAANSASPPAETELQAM
How it was run: (§1)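 Stably transfected HL60 cells, with G418 dropped in the final culture round, loaded with Fluo-4 AM (1.25 µg/mL final) for 30 min at 37 °C in the dark. Cells were washed into HBSS with Ca2+/Mg2+ plus 10 mM HEPES, 2×10^5 cells/well. Compound added by injector, fluorescence (ex 485/em 538 nm) read every 5 s for 240 s at room temperature. Peak change over baseline in the first 3 min; EC50 by nonlinear regression.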

[3] = molecular target: T2, N-formyl peptide receptor 2; test: Antagonist activity against FPR2 (unknown origin) transfected in human HL60 cells assessed as calcium mobilization preincubated for 30 mins followed by WKYMVM addition and measured for 5 sec for 240 sec by fluorometry; type: functional, cell-based
How it was run: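 FPR2-transfected HL60 cells, Fluo-4 AM-loaded (1.25 µg/mL final, 30 min, 37 °C), in HBSS+/10 mM HEPES, 2×10^5 cells/well. 30 min room-temperature compound pretreatment, then 5 nM WKYMVM. Peak fluorescence rise (485/538 nm) in the first 3 min, normalized to 5 nM WKYMVM alone (100%). IC50 by nonlinear regression of 5–6-point curves.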

[4] = molecular target: T1, fMet-Leu-Phe receptor; test: Antagonist activity against FPR1 (unknown origin) transfected in human HL60 cells assessed as calcium mobilization preincubated for 30 mins followed by fMLF addition and measured for 5 sec for 240 sec by fluorometry; type: functional, cell-based
How it was run: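 FPR1-HL60 cells or donor neutrophils, Fluo-4 AM-loaded (1.25 µg/mL final, 30 min, 37 °C), in HBSS+/10 mM HEPES, 2×10^5 cells/well. Compound pretreatment 30 min at room temperature, then 5 nM fMLF. Peak fluorescence rise (485/538 nm) in the first 3 min was normalized to 5 nM fMLF alone (100%). IC50 from 5–6-point curves by nonlinear regression; maximal antagonist concentration ~50 μM.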

[5] = molecular target: T1, fMet-Leu-Phe receptor; test: Antagonist activity against FPR1 in human neutrophils assessed as calcium mobilization preincubated for 30 mins followed by fMLF addition and measured for 5 sec for 240 sec by fluorometry
[6] = molecular target: T1, fMet-Leu-Phe receptor; test: Agonist activity at FPR1 (unknown origin) transfected in human HL60 cells assessed as calcium mobilization incubated for 30 mins and measured for 5 sec for 240 sec by fluorometry; type: functional, cell-based; how it was run: as §1
[7] = test system: Neutrophil; test: Inhibition of fMLF-induced migration of human neutrophil preincubated for 30 mins followed by fMLF stimulation and measured after 60 mins by luminescence based assay

EC50 [1]	EC50 [2]	IC50 ([3]; read-out: IC50) [µM]	IC50 [4] [µM]	IC50 [5] [µM]	EC50 [6]	IC50 [7] [µM]	IC50 [3]	EC50 ([2]; read-out: EC50) [µM]	Compound
Not Active	Not Active	12.3	5.8	2.4	Not Active	1.6	–	–	COC(=O)[C@H](Cc1ccccc1)NC(=O)[C@H](Cc1c[nH]c2ccccc12)NC(=O)c1ccccc1
Not Active	Not Active	–	37.4	10.9	Not Active	–	Not Active	–	COC(=O)[C@H](Cc1ccccc1)NC(=O)[C@@H](Cc1c[nH]c2ccccc12)NC(=O)c1ccccc1
Not Active	Not Active	–	0.54	3.3	Not Active	3.1	Not Active	–	COC(=O)[C@@H](Cc1ccccc1)NC(=O)[C@H](Cc1c[nH]c2ccccc12)NC(=O)C1CCCCC1
Not Active	–	–	24.7	14.5	Not Active	–	Not Active	10.9	COC(=O)[C@@H](CC(C)C)NC(=O)[C@H](Cc1c[nH]c2ccccc12)NC(=O)c1ccccc1
Not Active	Not Active	–	11.7	25.3	Not Active	–	Not Active	–	COC(=O)[C@H](NC(=O)[C@H](Cc1c[nH]c2ccccc12)NC(=O)c1ccccc1)C(C)C
Not Active	Not Active	–	16.5	31.3	Not Active	–	Not Active	–	COC(=O)[C@@H](Cc1ccccc1)NC(=O)[C@@H](Cc1c[nH]c2ccccc12)NC(=O)c1ccccc1
Not Active	Not Active	–	19.6	27.7	Not Active	–	Not Active	–	COC(=O)[C@@H](Cc1ccccc1)NC(=O)[C@H](Cc1c[nH]c2ccccc12)NC(=O)CC(C)C
Not Active	–	–	17.1	12.6	Not Active	–	Not Active	10.5	COC(=O)[C@@H](Cc1ccccc1)NC(=O)[C@H](Cc1c[nH]c2ccccc12)NC(=O)OC(C)(C)C
Not Active	Not Active	–	0.45	0.18	Not Active	0.48	Not Active	–	COC(=O)[C@@H](Cc1ccccc1)NC(=O)[C@H](Cc1c[nH]c2ccccc12)NC(=O)c1ccccc1
Not Active	Not Active	–	0.67	0.12	Not Active	0.62	Not Active	–	COC(=O)[C@@H](CC1CCCCC1)NC(=O)[C@H](Cc1c[nH]c2ccccc12)NC(=O)c1ccccc1 (Bz-Trp-[dCha]-OMe)
